Assay outcomes: PubChem, several laboratories
Furin inhibitor = human furin inhibitors, primary screen, biochemical, fluorescence intensity; purified furin, fluorogenic substrate cleavage; 220,000 compounds, 0.061% hits; P09958; AID 463115, 2010; inhibition, % at 20 µM or 30 µM; in the data active = inhibition above about 25%
Target sequence (P09958 108-714 limits assumed): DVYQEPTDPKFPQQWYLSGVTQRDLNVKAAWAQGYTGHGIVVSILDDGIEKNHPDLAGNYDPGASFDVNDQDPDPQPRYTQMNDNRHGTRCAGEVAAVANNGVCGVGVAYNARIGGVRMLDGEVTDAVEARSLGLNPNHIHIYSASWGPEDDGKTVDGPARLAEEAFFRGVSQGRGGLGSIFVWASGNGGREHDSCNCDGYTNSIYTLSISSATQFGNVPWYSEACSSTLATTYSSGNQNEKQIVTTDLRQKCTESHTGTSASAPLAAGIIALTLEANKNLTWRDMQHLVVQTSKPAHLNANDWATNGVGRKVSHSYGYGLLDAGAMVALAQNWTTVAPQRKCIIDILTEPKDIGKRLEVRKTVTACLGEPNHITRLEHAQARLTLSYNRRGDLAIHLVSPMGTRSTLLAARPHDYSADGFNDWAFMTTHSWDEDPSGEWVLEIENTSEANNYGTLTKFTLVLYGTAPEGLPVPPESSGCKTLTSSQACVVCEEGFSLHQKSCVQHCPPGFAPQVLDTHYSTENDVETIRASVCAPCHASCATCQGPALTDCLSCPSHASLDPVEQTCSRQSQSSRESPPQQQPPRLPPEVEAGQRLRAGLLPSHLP
Biofilm kill mix = clotrimazole potentiators killing C. albicans biofilm, primary screen, 4-compound mixtures. 120,000 compounds, 0.02% hits. C. albicans biofilm persisters + clotrimazole, fluorescence viability; primary screen in compound mixtures of four per well. inhibition, % at 7.6 µM;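 active = inhibition above 30.3% in the primary screen of four-compound pools, then above 30% when the compound was retested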;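 note: compounds exposed to preformed 24 h biofilms for 48 h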
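Incubation: 24 h biofilm formation, then 48 h compound exposure, 37 °C | Material: C. albicans biofilms | Buffer or medium: RPMI/MOPS medium, pH 7.0 | Measured by: 2-h Alamar Blue fluorescence, 535/590 nm excitation/emission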
Pf gametocyte = late stage P. falciparum gametocyte viability inhibitors, primary screen, ATP luminescence, HTS | 150,000 compounds, 0.065% hits | P. falciparum stage V gametocytes, 24 h | inhibition, % at 10.9 µM;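 active = inhibition above the mean plus 3 SD of compounds within the control limits, set per campaign, cut at about 38% in these data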
Each line names hits and unclear results; the compound was inactive in the other large screens. In the library only some 0.11% were active in any assay of this set; here they are far more common.

CNC(=O)C1CC(=O)N(CCc2ccc(OC)cc2)C(=Nc2ccc(OC)cc2)S1 (stereo unspecified)	Furin inhibitor 26.6 (no result: Pf gametocyte)
O=C(c1ccc(Cn2cc([N+](=O)[O-])cn2)o1)N1N=C(C(F)F)CC1(O)C(F)F (stereo unspecified)	none (no result: Biofilm kill mix, Pf gametocyte)
CCC(Sc1ncccc1C(=O)O)C(=O)N1CCCC1 (stereo unspecified)	Furin inhibitor 28.4 (no result: Biofilm kill mix, Pf gametocyte)
CCOC(=O)CSc1nc2cc3c(cc2cc1C)OCO3	Pf gametocyte 38.7
S=c1[nH]cnc2scc(-c3ccc(Br)cc3)c12	none
CCOc1ccc(N2C(=O)CC(N(Cc3ccco3)C(=O)CCC(=O)O)C2=O)cc1 (stereo unspecified)	none
CC(C(=O)Nc1ccccc1C(=O)O)n1c(C(F)(F)F)nc2ccccc21 (stereo unspecified)	none
COC(=O)c1ccc(C(=O)N(CCN(C)C)c2nc3c(Cl)cccc3s2)cc1	none
CCC(Sc1ncccc1C(=O)O)C(=O)N1CCOCC1 (stereo unspecified)	none (no result: Biofilm kill mix, Pf gametocyte)
CN1CCN(C2=CC3=CC(=C(C#N)C#N)CCC3CC2)CC1 (stereo unspecified)	none (no result: Pf gametocyte)
CCN1/C(=C/c2ccc3cc(C)ccc3[n+]2CC)Sc2cc(C)c(C)cc21	Biofilm kill mix 32.3
Cc1ccc(NC(=O)c2ccc(OC(F)(F)F)cc2)cc1S(=O)(=O)N(C)C	none (no result: Pf gametocyte)
COc1ccccc1-c1cc2nc(C)c(CCC(=O)NCc3ccc(F)cc3)c(C)n2n1	none
CCOc1ccc(C(=O)Nc2ccc(N3CCN(C)CC3)cc2)cc1Br	Furin inhibitor 26.0 (no result: Biofilm kill mix)
COc1ccc(N=C2SC(C(N)=O)CC(=O)N2CCc2ccc(OC)c(OC)c2)cc1 (stereo unspecified)	none (no result: Biofilm kill mix, Pf gametocyte)
